Assay results published in paper PMC9706633 (Poultry Science, 2022).
“Also recorded” adds a separate entry of the source.

Tests used:
CCK2R = settings: mammals, ref Noble and Roques, 2002, Miller and Gao, 2008, cited from earlier work; for binding affinities of CCK-8S and CCK-8NS to CCK2R compared: in words
cCCK2R [1] = assay: Western blot of CREB phosphorylation, CHO cells expressing cCCK2R; type: cell-based, chicken; settings: 10 nM, 10 min, normalized by β-actin, N = 4
How it was run: (§1)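 CHO cells transfected with 1000 ng chicken CCK1R or CCK2R expression plasmid, grown in 24-well plates at 37 °C. At 24 h post-transfection, cells were exposed to test peptide (10 nM, 10 min), lysed, and immunoblotted with phospho-ERK1/2 (Thr202/Tyr204) and phospho-CREB (Ser133) rabbit mAbs. Densitometric bands normalized to β-actin, expressed as fold of untreated control; mean ± SEM, N = 4; t-test or ANOVA/Dunnett.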

cCCK2R [2] = assay: pGL3-NFAT-RE-luciferase reporter assay; type: cell-based, chicken; settings: read-out: EC50, calcium mobilization, CHO cells expressing cCCK2R, peptide 10^−12 M - 10^−6 M, 6 h, triplicates (N = 3)
How it was run: (§2)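 CHO cells were grown in DMEM with 10% FBS at 37°C and 5% CO2. They were transiently co-transfected with 250 ng of chicken receptor plasmid (empty pcDNA3.1 as control) and 750 ng of reporter construct using jetPRIME. After 24 h, cells were reseeded and grown a further 24 h. Test peptide was then applied in DMEM, and lysate luciferase was measured. Data are mean ± SEM.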

[3] = system: CHO cells transfected with the empty pcDNA3.1(+) vector; assay: pGL4-SRE-luciferase negative control, CHO cells with empty pcDNA3.1; type: cell-based, Chinese hamster; settings: 6 h
How it was run: (§3)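 CHO cells (DMEM, 10% FBS, penicillin/streptomycin, 37°C, 5% CO2) seeded a day ahead and co-transfected (jetPRIME) with 250 ng empty pcDNA3.1 plus 750 ng reporter: CRE (cAMP/PKA), NFAT-RE (calcium) or SRE (MAPK/ERK). After 24 h, cells were replated in 96-well plates and grown 24 h. They were then exposed to test peptide at 10−12–10−6 M in DMEM for 6 h, lysed, and read for luciferase.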

cCCK1R [4] = assay: pGL3-NFAT-RE-luciferase reporter assay; type: cell-based, chicken; settings: read-out: EC50, calcium mobilization, CHO cells expressing cCCK1R, peptide 10^−12 M - 10^−6 M, 6 h, triplicates (N = 3)
How it was run: as §2

cCCK1R [5] = assay: pGL3-CRE-luciferase reporter assay; type: cell-based, chicken; settings: read-out: EC50, cAMP/PKA signaling pathway, CHO cells expressing cCCK1R, peptide 10^−12 M - 10^−6 M, 6 h, triplicates (N = 3)
How it was run: as §2

cCCK1R [6] = assay: Western blot of CREB phosphorylation, CHO cells expressing cCCK1R; type: cell-based, chicken; settings: 10 nM, 10 min, normalized by β-actin, N = 4
How it was run: as §1

[7] = system: CHO cells transfected with the empty pcDNA3.1(+) vector; assay: pGL3-CRE-luciferase negative control, CHO cells with empty pcDNA3.1; type: cell-based, Chinese hamster; settings: 6 h
How it was run: as §3

cCCK1R [8] = assay: pGL4-SRE-luciferase reporter assay; type: cell-based, chicken; settings: read-out: EC50, MAPK/ERK signaling pathway, CHO cells expressing cCCK1R, peptide 10^−12 M - 10^−6 M, 6 h, triplicates (N = 3)
How it was run: as §2

cCCK2R [9] = assay: pGL4-SRE-luciferase reporter assay; type: cell-based, chicken; settings: read-out: EC50, MAPK/ERK signaling pathway, CHO cells expressing cCCK2R, peptide 10^−12 M - 10^−6 M, 6 h, triplicates (N = 3)
How it was run: as §2

cCCK2R [10] = assay: Western blot of ERK1/2 phosphorylation, CHO cells expressing cCCK2R; type: cell-based, chicken; settings: 10 nM, 10 min, normalized by β-actin, N = 4
How it was run: as §1

cCCK1R [11] = assay: Overall activation of cCCK1R; design: species or system chicken; settings: 3 cell-based luciferase reporter systems and western blots; CHO cells; in words
cCCK2R [12] = assay: Overall activation of cCCK2R; design: species or system chicken; settings: 3 cell-based luciferase reporter systems and western blots; CHO cells; in words
cCCK1R [13] = assay: Western blot of ERK1/2 phosphorylation, CHO cells expressing cCCK1R; type: cell-based, chicken; settings: 10 nM, 10 min, normalized by β-actin, N = 4
How it was run: as §1

cCCK2R [14] = assay: pGL3-CRE-luciferase reporter assay; type: cell-based, chicken; settings: read-out: EC50, cAMP/PKA signaling pathway, CHO cells expressing cCCK2R, peptide 10^−12 M - 10^−6 M, 6 h, triplicates (N = 3)
[15] = system: CHO cells transfected with the empty pcDNA3.1(+) vector; assay: pGL3-NFAT-RE-luciferase negative control, CHO cells with empty pcDNA3.1; type: cell-based, Chinese hamster; settings: 6 h
How it was run: as §3

Row | Substance | binding affinities of CCK-8S and CCK-8NS to CCK2R compared (CCK2R) | binding affinity to CCK2R, fold higher than CCK-4 (CCK2R) [fold] | CREB phosphorylation (pCREB) (cCCK2R [1]) | EC50 (cCCK2R [2]) [nM] | effect on pGL4-SRE-luciferase activity in empty-vector CHO cells ([3]; N = 3) | effect on pGL4-SRE-luciferase activity in empty-vector CHO cells ([3]; N = 3, listed as CCK-8S) | EC50 (cCCK1R [4]) [nM] | EC50 (cCCK1R [5]) [nM] | CREB phosphorylation (pCREB) (cCCK1R [6]) | effect on pGL3-CRE-luciferase activity in empty-vector CHO cells ([7]; N = 3) | effect on pGL3-CRE-luciferase activity in empty-vector CHO cells ([7]; N = 3, listed as CCK-8S) | EC50 (cCCK1R [8]) [nM] | EC50 (cCCK2R [9]) [nM] | ERK1/2 phosphorylation (pERK1/2) (cCCK2R [10]) | activation of cCCK1R, overall (cCCK1R [11]) | activation of cCCK2R, overall (cCCK2R [12]) | ERK1/2 phosphorylation (pERK1/2) (cCCK1R [13]) | EC50 (cCCK2R [14]) [nM] | effect on pGL3-NFAT-RE-luciferase activity in empty-vector CHO cells ([15]; N = 3) | effect on pGL3-NFAT-RE-luciferase activity in empty-vector CHO cells ([15]; N = 3, listed as CCK-8S)
1 | CCK-8NS: non-sulfated octapeptide of CCK | similar | 10 |  |  |  |  |  |  |  |  |  |  |  |  |  |  |  |  |  | 
2 | DYMGWMDF [cCCK-8S, (Tyr (SO3H)^27) Cholecystokinin fragment 26-33 amide] | similar |  | potently enhance CREB phosphorylation | 1.93 ± 0.7 | no effect | no response | 5.41 ± 1.15 | 5.76 ± 1.55 | potently enhance CREB phosphorylation | no effect | no response | 0.32 ± 0.26 | 1.16 ± 0.61 | strongly enhance ERK1/2 phosphorylation | potently activated; also recorded: can potently activate cCCK1R; also recorded: activated preferentially | can potently activate cCCK2R | strongly enhance ERK1/2 phosphorylation | 29.6 ± 7.68 | no effect | no response
